This passage reports cytotoxicity results from ChEMBL document CHEMBL4513216, “Probing the Open Global Health Chemical Diversity Library for Multistage-Active Starting Points for Next-Generation Antimalarials” (ACS Infect Dis, 2020).

A short description of this data set: Toxicity liver stage against HepG2, at 10uM. Particulars: human, HepG2-A16-CD81EGFP cells; read-out: INHIBITION
On the set-up: test concentration 10 uM, cell line HepG2-A16-CD81EGFP. The data set is classed as cell-based. In short, it runs like this:
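Uninfected HepG2-A16-CD81EGFP cells, 3 × 10^3 per well, 1536-well, plated on prespotted compound at 10 μM final, parasite-free screening media added to match infected plates; puromycin 10 μM positive, DMSO 0.5% negative; run in parallel with 48 h PbLuc assay at 37 °C, 5% CO2; viability by CellTiter-Glo luminescence, normalized to controls.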
For the molecule `N#Cc1ccc(N2CCC(c3nc(C(F)(F)F)c[nH]3)CC2)nc1`, the cytotoxicity at 10 µM is -7.09%.
As to `O=S1(=O)CCN2C(=N1)Oc1ccc(Cl)cc12`, the cytotoxicity at 10 µM was determined as 13.7%.
`COC(=O)N1CC(C)=C(C)CN1C(=O)Nc1cccc(Cl)c1`: the cytotoxicity at 10 µM amounted to 0.359%.
As for `COc1cc(C(=O)N2CCCC(n3ccnc3)C2)cc2c1OCCO2` (stereo unspecified), the cytotoxicity at 10 µM was -5.28%.
`CCOCCC(=O)N1C[C@@H]2CC[C@H]1CN(c1ncccn1)C2`: the cytotoxicity at 10 µM came out at 2.53%.
Consider `O=C(C1CCCCO1)N1CCc2ncnc(NCCO)c2CC1` (stereo unspecified), for which the cytotoxicity at 10 µM is 7.94%.
As for `CCOc1ccc(C2SCC(=O)Nc3c2c(=O)[nH]n3C(C)C)cc1` (stereo unspecified), the cytotoxicity at 10 µM was 8.68%.
In the case of `O=C(NCCCc1nc(=O)[nH][nH]1)c1ccc(Cl)cn1`, the cytotoxicity at 10 µM is -47.6%.
As for `Cc1n[nH]c(C)c1CCCN(C)Cc1c[nH]nc1-c1ccc(F)cc1`, the cytotoxicity at 10 µM was determined as 3.45%.
Take `CN1C(=O)C(C)(C)COc2cc(NS(=O)(=O)c3ccccc3F)ccc21`: the cytotoxicity at 10 µM is -5.08%.
As to `CN(C)C(=O)c1cccnc1-c1ccc2c(c1)OCO2`, the cytotoxicity at 10 µM came to 1.58%.
With `Cc1c(C(=O)N2CCC3(CCC(=O)N(CCN(C)C)C3)CC2)ccn1C`, the cytotoxicity at 10 µM is -4.06%.
As for `COC(=O)NCC(=O)N1CCCC1c1nc(-c2ccccc2F)c[nH]1` (stereo unspecified), the cytotoxicity at 10 µM was 8.01%.
`O=S(=O)(CCCn1cncn1)Cc1cccc(F)c1`: the cytotoxicity at 10 µM stood at 2.31%.
With `CCCS(=O)(=O)N1CC[C@H]2O[C@H](c3nnc(C)o3)CC[C@H]21`, the cytotoxicity at 10 µM is -77.4%.
For `CCc1cnc(CN(C(C)=O)C2CCN(CCc3ccccn3)C2)o1` (stereo unspecified), the cytotoxicity at 10 µM is -2.72%.
With `CCCc1noc(CCC(=O)N2CCCC(c3ccn[nH]3)C2)n1` (stereo unspecified), the cytotoxicity at 10 µM is 12.2%.
On to `O=C([C@@H]1CCCO1)N1CCOCC2(CCN(Cc3cccnc3)C2)C1` (stereo partly specified), for which the cytotoxicity at 10 µM is -108%.
`CCc1nnc(CN2CCc3[nH]c(-c4ccc(OC)cc4)nc3C2)o1`: the cytotoxicity at 10 µM was -132%.
With `Cc1cnc(N2CC3(CCN(C(=O)c4cccnc4)C3)C2)nc1`, the cytotoxicity at 10 µM amounted to 2.55%.
As to `CC(C)OCCC1CCCCN1S(=O)(=O)c1cnn(C)c1` (stereo unspecified), the cytotoxicity at 10 µM amounted to 5.68%.
Take `CC/N=c1\nc(NCC)nc2n1C(O)(Nc1cc(Cl)ccc1Cl)CS2` (stereo unspecified): the cytotoxicity at 10 µM amounted to 51.8%.
With `CCc1nc(CNC(=O)C2CCC(=O)N(Cc3ccccc3F)C2)no1` (stereo unspecified), the cytotoxicity at 10 µM is -1.88%.
In the case of `CS(=O)(=O)c1ccc(CN2CCCC3(C2)C(=O)Nc2ccccc23)cc1` (stereo unspecified), the cytotoxicity at 10 µM was -1.3%.
Take `COc1cc2c(cc1CN1CCCCC1CN1CCOCC1)CCC2` (stereo unspecified): the cytotoxicity at 10 µM is -4.57%.
With `CC1CCN(C(CNC(=O)CCn2cccn2)c2cccs2)CC1` (stereo unspecified), the cytotoxicity at 10 µM stood at 13.5%.
On to `CCN(CC)S(=O)(=O)c1cnccc1N1CCN(C(C)C)CC1`, for which the cytotoxicity at 10 µM is -5.57%.
`CCN(CC)S(=O)(=O)N1CCCC(c2ncc3c(n2)CCN(C)C3)C1` (stereo unspecified): the cytotoxicity at 10 µM turned out to be 3.77%.
In the case of `COc1ccc(CC(C)Nc2cccc(SC)c2)cc1` (stereo unspecified), the cytotoxicity at 10 µM was 11.6%.
Take `CC(C)[C@H](NC(=O)NC1CCS(=O)(=O)C1)C(=O)Nc1cccnc1` (stereo partly specified): the cytotoxicity at 10 µM was determined as 6.85%.
With `COCC1CN(C(=O)c2ccnnc2)Cc2c1cnn2C` (stereo unspecified), the cytotoxicity at 10 µM was -3.09%.
Regarding `Cc1nc(C)c(C(=O)NCCNC(=O)Cc2cccc(F)c2)s1`, the cytotoxicity at 10 µM was -8.45%.
Take `CC(C)(C)c1noc(CN2CCN(C(=O)c3cccs3)CC2)n1`: the cytotoxicity at 10 µM is -5.82%.
Take `Cc1cc(C(=O)O)cc(S(=O)(=O)Nc2ccc3c(c2)OCCCO3)c1C`: the cytotoxicity at 10 µM is -4.72%.
Regarding `Cc1nnc(N2CCCC(CS(N)(=O)=O)C2)c(C#N)c1C` (stereo unspecified), the cytotoxicity at 10 µM amounted to 2.86%.
For `Cn1ccc(C(=O)N2CCCC2c2cc(CCO)[nH]n2)n1` (stereo unspecified), the cytotoxicity at 10 µM came to 3.31%.
Regarding `N#Cc1ccc(F)c(CNc2ccc(F)cc2OCCO)c1`, the cytotoxicity at 10 µM is -1.98%.
`O=S(=O)(NCCSc1nncn1C1CC1)c1ccccc1`: the cytotoxicity at 10 µM is -14.1%.
Consider `Cc1nn(C)c(C)c1CN(C)S(=O)(=O)c1c(C)n[nH]c1C`, for which the cytotoxicity at 10 µM is -2.32%.
As to `O=C(CC1CCC2(CC1)CCN(Cc1ccncc1)CC2)N1CCCC1`, the cytotoxicity at 10 µM came to 6.72%.
For `CS(=O)(=O)N1CC(c2ccnc(Nc3ccccn3)n2)C1`, the cytotoxicity at 10 µM worked out at 13.8%.
For the molecule `O=S(=O)(c1ccc(Cl)cc1)N1CCOC[C@H](Oc2cnccn2)C1`, the cytotoxicity at 10 µM was -2.57%.
As to `CCOc1ccc(S(=O)(=O)NCCc2ccc(N(C)C)cc2)cc1C`, the cytotoxicity at 10 µM is -6.48%.
For `CCOC(=O)c1cnn(-c2cc(Oc3cc(C)ccc3C)ncn2)c1N`, the cytotoxicity at 10 µM came out at 11.3%.
To `Cc1ccc(S(=O)(=O)c2ncccc2CN2CCN(C)CC2)cc1` belongs -51.3%; to `CC1COCCN1Cc1nc(Cc2ccccc2)no1` (stereo unspecified), 5.17%; to `CCOCC1CN(Cc2csc(C)n2)Cc2nccn2C1` (stereo unspecified), 5.98%.
For the molecule `CN1CCc2nc(C3CCN(C(=O)CCC4CCCC4)CC3)ncc2C1`, the cytotoxicity at 10 µM was -3.06%.
Take `Cc1nc2ccccc2c(=O)n1CCC(=O)N1CCNC(=O)C1`: the cytotoxicity at 10 µM was -19%.
As to `O=C(NCCN1CCOC1=O)c1cnc(-c2cccnc2)nc1`, the cytotoxicity at 10 µM turned out to be 0.611%.
As to `CC(CS(C)(=O)=O)N(C(=O)CCc1ccsc1)C1CC1` (stereo unspecified), the cytotoxicity at 10 µM was 1.97%.
Turning to `CCOc1ccc(NC(=O)NCCCN(C)S(C)(=O)=O)cc1C`, the cytotoxicity at 10 µM is 2.79%.
`O=C(c1ccccc1)N1CCCN(C(=O)c2ncncc2Cl)CC1`: the cytotoxicity at 10 µM stood at 4.26%.
For the molecule `C=C(C)CN1CCCC1c1nc(Cc2ccc(F)cc2)no1` (stereo unspecified), the cytotoxicity at 10 µM was -4.9%.
For `Cc1ccc(C(=O)NC2CCN(C(=O)Nc3ccccn3)CC2)s1`, the cytotoxicity at 10 µM is -4.54%.
To `CCOc1cc(CN[C@@H]2COC[C@H]2Cc2cc(C)no2)ccc1O` belongs 14.8%.
With `CCN(C(=O)CCOC)C(c1ccc(Cl)cc1)c1ccccn1` (stereo unspecified), the cytotoxicity at 10 µM is 1.88%.
As for `Cc1noc2ncnc(N3CCC(O)(Cn4ccnc4)CC3)c12`, the cytotoxicity at 10 µM was 0.648%.
In the case of `CN1CCN(c2ncc3c(c2C(=O)O)CCN(C2CCOC2)C3)CC1` (stereo unspecified), the cytotoxicity at 10 µM is 6.96%.
For `NC(=O)c1cn(CC2CCC2)c(C2CC2)n1`, the cytotoxicity at 10 µM stood at 12.8%.
`CCCN1C[C@H](NC(=O)c2cccs2)[C@@H](c2ccc(OC)cc2)C1`: the cytotoxicity at 10 µM is -9.96%.
To `COc1ccc(C2=CCN(C(=O)CN(C)CC(N)=O)CC2)cc1` belongs -9.19%.
To `CC(Sc1nnnn1C1CCOCC1)C(F)(F)F` (stereo unspecified) belongs 11.5%.
In the case of `O=C1CC(CNc2cncc(Cl)n2)c2ccccc2N1` (stereo unspecified), the cytotoxicity at 10 µM was -0.99%.
For `Cc1cccc(CN2C(=O)CCC23CCN(C(=O)c2ccco2)CC3)c1` the value was 6.09%; for `CC(C)Oc1cc(N2CCCC(O)C2)nc(N)n1` (stereo unspecified), -0.796%; for `Cn1cc(-c2cnc(N3CCOCC3)nc2)cc1C(=O)N1CCCC1`, -10.6%.
For `CCn1c(CN(C)C)nnc1C1CCN(Cc2ccncc2)CC1` the value was 8.18%; for `N#Cc1c(Cl)nsc1NCc1cccnc1OCC(F)(F)F`, 25.5%.
For `COCCn1c(C(=O)NC(C(N)=O)C(C)C)cc2ccccc21` (stereo unspecified), the cytotoxicity at 10 µM was found to be 9.73%.
For `c1cnc(N2CCN(C3CCC[C@@H]4CN(CC5CC5)C[C@H]34)CC2)nc1` (stereo partly specified), the cytotoxicity at 10 µM is 8.97%.
